According to ChEMBL document CHEMBL1158533, “Pyrazolylthiazole as DeltaF508-cystic fibrosis transmembrane conductance regulator correctors with improved hydrophilicity compared to bithiazoles” (J Med Chem, 2010):
pEC50: −log10 of the molar value.

How the values were obtained:
[1] = target: Cystic fibrosis transmembrane conductance regulator (Homo sapiens, UniProt P13569); assay: Binding affinity to human CFTR F508 deletion mutant expressed in FRT cells assessed as increase in iodine influx after 16 to 20 hrs by fluorescence assay; assay type: cell-based
Method in brief: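 FRT cells stably coexpressing human ΔF508-CFTR and halide sensor YFP-H148Q/I152L, grown 24 h at 37 °C, then incubated 16–20 h with test compound. Washed in PBS, then 20 min in PBS with forskolin (20 μM) and genistein (50 μM). Fluorescence (ex 500, em 535 nm) recorded 2 s baseline, then 12 s after I⁻-substituted PBS addition; initial I⁻ influx rate from exponential regression; EC50 and Vmax from concentration dependence.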

[2] = Octanol-water partition coefficient, log P by reverse-phase HPLC analysis; assay type: physicochemical
Method in brief: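 logP derived from reverse-phase HPLC capacity factor: logk from measured retention time, converted via a calibration curve of standards with known logP versus their logk values.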

Chain of Cystic fibrosis transmembrane conductance regulator (P13569 whole entry, looked up): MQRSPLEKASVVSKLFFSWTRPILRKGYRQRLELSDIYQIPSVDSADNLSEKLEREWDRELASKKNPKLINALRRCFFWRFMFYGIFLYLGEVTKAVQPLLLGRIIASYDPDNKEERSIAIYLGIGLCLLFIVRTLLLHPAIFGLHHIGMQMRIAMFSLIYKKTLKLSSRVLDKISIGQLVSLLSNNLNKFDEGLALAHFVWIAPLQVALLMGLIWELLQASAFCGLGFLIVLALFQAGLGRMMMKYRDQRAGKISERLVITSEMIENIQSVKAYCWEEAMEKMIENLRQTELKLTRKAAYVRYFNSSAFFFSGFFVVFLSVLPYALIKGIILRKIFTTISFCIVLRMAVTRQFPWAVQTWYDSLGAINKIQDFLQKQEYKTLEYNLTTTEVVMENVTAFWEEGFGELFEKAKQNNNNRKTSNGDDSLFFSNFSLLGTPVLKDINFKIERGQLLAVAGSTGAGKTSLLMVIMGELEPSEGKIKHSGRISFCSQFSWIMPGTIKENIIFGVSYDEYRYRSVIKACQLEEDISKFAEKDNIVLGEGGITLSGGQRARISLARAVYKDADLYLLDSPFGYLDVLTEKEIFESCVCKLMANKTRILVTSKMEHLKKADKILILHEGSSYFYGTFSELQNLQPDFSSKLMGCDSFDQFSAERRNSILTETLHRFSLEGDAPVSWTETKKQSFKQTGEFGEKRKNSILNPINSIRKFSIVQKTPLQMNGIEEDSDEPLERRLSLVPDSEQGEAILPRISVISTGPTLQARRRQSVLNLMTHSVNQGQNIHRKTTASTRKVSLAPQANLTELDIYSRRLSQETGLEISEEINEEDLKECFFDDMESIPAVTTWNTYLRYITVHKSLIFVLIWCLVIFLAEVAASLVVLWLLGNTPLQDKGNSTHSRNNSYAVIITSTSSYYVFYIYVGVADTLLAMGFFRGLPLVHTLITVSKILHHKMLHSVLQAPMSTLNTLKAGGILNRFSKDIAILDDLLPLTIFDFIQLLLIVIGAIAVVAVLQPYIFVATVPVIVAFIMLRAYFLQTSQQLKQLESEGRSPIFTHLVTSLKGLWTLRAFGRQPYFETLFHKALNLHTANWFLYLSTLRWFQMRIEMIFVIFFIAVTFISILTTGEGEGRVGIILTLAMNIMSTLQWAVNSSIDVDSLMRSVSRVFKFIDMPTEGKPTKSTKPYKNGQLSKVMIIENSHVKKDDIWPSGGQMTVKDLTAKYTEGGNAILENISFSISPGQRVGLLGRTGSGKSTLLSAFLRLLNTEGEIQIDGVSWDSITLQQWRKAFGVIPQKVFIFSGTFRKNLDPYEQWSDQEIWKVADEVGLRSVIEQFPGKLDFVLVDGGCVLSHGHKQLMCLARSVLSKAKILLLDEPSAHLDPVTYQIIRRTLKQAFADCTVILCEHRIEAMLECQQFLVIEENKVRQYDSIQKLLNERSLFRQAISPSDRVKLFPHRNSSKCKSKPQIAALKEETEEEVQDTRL

| SMILES | pEC50 [1] | logP [2] |
| --- | --- | --- |
| COc1ccc(NC(=O)c2cc(-c3sc(NC(=O)C(C)(C)C)nc3C)n(-c3ccc(Br)cc3)n2)cc1 | 5.47 | 5.52 |
| CCOC(=O)c1cc(-c2sc(NC(=O)C(C)(C)C)nc2C)nn1Cc1ccccc1 | 5.07 | – |
| COc1ccc(Cl)cc1Nc1nc(-c2sc(NC(=O)C(C)(C)C)nc2C)cs1 | 6.15 | – |
| COc1ccc(Cl)cc1Nc1nc2c(s1)CCCc1nc(NC(=O)C(C)(C)C)sc1-2 | 6.52 | – |
